From ChEMBL document CHEMBL3871276, “Synthesis, antiamoebic and molecular docking studies of furan-thiazolidinone hybrids” (Eur J Med Chem, 2016)
pIC50, pKi: −log10 of the molar value.

Experiments:
[1] = Cytotoxicity against CHO cells assessed as reduction in cell viability at 2.5 to 25 uM after 72 hrs by MTT assay; assay type: toxicity, cell-based, Cricetulus griseus; settings: chinese hamster
Summary of the method: (§1)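 Chinese hamster ovary cells in RPMI with 10% FBS and 1% penicillin-streptomycin-neomycin. 5,000 cells/well, in triplicate, exposed to compound or vehicle DMSO at 37 °C, 5% CO2 for 48 h or 72 h. MTT (5 mg/mL in PBS) added for 4 h, formazan dissolved in DMSO, absorbance at 570 nm. Viability expressed as % of DMSO control.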

[2] = Cytotoxicity against CHO cells assessed as reduction in cell viability after 72 hrs by MTT assay; assay type: toxicity, cell-based, Cricetulus griseus; settings: for IC50 at 72 h: Chinese hamster, CHO cells; for Activity: chinese hamster, cho, 72 h; summary of the method: as §1
[3] = Cytotoxicity against CHO cells assessed as reduction in cell viability after 48 hrs by MTT assay; assay type: toxicity, cell-based, Cricetulus griseus; settings: for IC50 at 48 h: Chinese hamster, CHO cells; for Activity: chinese hamster, cho, 48 h; summary of the method: as §1
[4] = test system: Entamoeba histolytica; assay: Antiamoebic activity against Entamoeba histolytica HM-1:IMSS trophozoites after 72 hrs by eosin staining based microdilution method; assay type: functional
Summary of the method: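 Trophozoites grown in Diamond TYIS-33 medium. Compounds in DMSO, 1 mg/mL stock, two-fold serial dilutions. 1.7 x 10⁴ organisms/well, plate gassed with nitrogen 10 min, 37 °C for 72 h. Wells washed with 0.9% NaCl, fixed with methanol, stained with 0.5% eosin for 15 min, dye released with 0.1 N NaOH, OD 490 nm. IC50 from linear regression of % inhibition vs log dose. Triplicate wells, repeated thrice.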

[5] = biological target: T1, Thioredoxin reductase (Entamoeba histolytica, UniProt C4LW95); assay: Inhibition of Entamoeba histolytica thioredoxin reductase
T1 sequence (C4LW95 whole entry): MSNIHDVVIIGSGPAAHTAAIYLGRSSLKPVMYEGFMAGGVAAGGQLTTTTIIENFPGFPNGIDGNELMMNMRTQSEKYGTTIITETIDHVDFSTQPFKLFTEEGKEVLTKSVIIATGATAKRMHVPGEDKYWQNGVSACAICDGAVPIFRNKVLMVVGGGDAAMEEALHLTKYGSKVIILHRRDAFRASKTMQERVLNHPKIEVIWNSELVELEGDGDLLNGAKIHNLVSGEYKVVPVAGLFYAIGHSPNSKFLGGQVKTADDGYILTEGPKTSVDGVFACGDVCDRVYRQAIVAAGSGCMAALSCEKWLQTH

[6] = Cytotoxicity against CHO cells assessed as reduction in cell viability at 2.5 to 50 uM after 48 hrs by MTT assay; assay type: toxicity, cell-based, Cricetulus griseus; settings: chinese hamster; summary of the method: as §1
[7] = Cytotoxicity against CHO cells assessed as reduction in cell viability at 50 uM after 72 hrs by MTT assay; assay type: toxicity, cell-based, Cricetulus griseus; settings: chinese hamster; summary of the method: as §1
[8] = Cytotoxicity against CHO cells assessed as reduction in cell viability at 100 uM after 48 hrs by MTT assay; assay type: toxicity, cell-based, Cricetulus griseus; settings: chinese hamster; summary of the method: as §1
[9] = Inhibition of Entamoeba histolytica O-acetyl-L-serine sulfohydrolase preincubated with enzyme followed by TNB substrate addition measured after 30 mins by UV-Visible spectrophotometric method; settings: in the assay text read “OAS substrate” for “TNB substrate”
Summary of the method: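 Recombinant EhOASS (90 μg) in 100 mM HEPES pH 7.0 with […], inhibitor 0.25–500 μM, preincubated 30 min at room temperature. Reaction started with O-acetyl-L-serine. TNB disappearance followed at 412 nm. % decrease in activity taken relative to the uninhibited reaction. IC50 from % inhibition vs log inhibitor concentration.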

| Compound | pIC50 [4] | pKi [5] | pKi [9] | Activity [1] | IC50 at 72 h [2] [µM] | Activity [2] | IC50 at 48 h [3] [µM] | Activity [3] | Activity [6] | Activity [7] | Activity [8] |
| --- | --- | --- | --- | --- | --- | --- | --- | --- | --- | --- | --- |
| COc1ccc(/C=C2\S/C(=N\c3ccccc3)N(Cc3ccco3)C2=O)cc1 | 5.87 | 5.68 | – | Non-Toxic | > 250 | Dose-dependent effect | > 400 | Dose-dependent effect | Non-Toxic | – | – |
| O=C1/C(=C/c2ccc(O)cc2)S/C(=N\c2ccccc2)N1Cc1ccco1 | 5.98 | 6.14 | – | Non-Toxic | > 250 | Dose-dependent effect | 400 | Dose-dependent effect | Non-Toxic | – | – |
| COc1ccc(OC)c(/C=C2\S/C(=N\c3ccccc3)N(Cc3ccco3)C2=O)c1 | 6.17 | 6.16 | – | Non-Toxic | > 250 | Dose-dependent effect | > 400 | Dose-dependent effect | Non-Toxic | Non-Toxic | Non-Toxic |
| S=C(NCc1ccco1)Nc1ccccc1 | 5.09 | – | – | – | – | – | – | – | – | – | – |
| O=C1/C(=C/c2ccc3c(c2)OCO3)S/C(=N\c2ccccc2)N1Cc1ccco1 | 5.53 | 4.57 | 3.46 | – | – | – | – | – | – | – | – |
| COc1cc(/C=C2\S/C(=N\c3ccccc3)N(Cc3ccco3)C2=O)cc(OC)c1OC | 5.91 | 5.98 | – | Non-Toxic | > 250 | Dose-dependent effect | > 400 | Dose-dependent effect | Non-Toxic | – | – |
| O=C1/C(=C/c2ccc([N+](=O)[O-])cc2)S/C(=N\c2ccccc2)N1Cc1ccco1 | 5.54 | 4.79 | 4.01 | – | – | – | – | – | – | – | – |
| Cc1ccc(/C=C2\S/C(=N\c3ccccc3)N(Cc3ccco3)C2=O)cc1 | 5.83 | 5.55 | – | Non-Toxic | 185 | Dose-dependent effect | 421 | Dose-dependent effect | Non-Toxic | – | – |
| O=C(CSc1nc(O)cc(=O)[nH]1)c1c[nH]c2ccccc12 | – | – | 4.59 | – | – | – | – | – | – | – | – |
| CCOc1ccc(/C=C2\S/C(=N\c3ccccc3)N(Cc3ccco3)C2=O)cc1 | 5.69 | 5.33 | 3.83 | – | – | – | – | – | – | – | – |
| O=C1/C(=C/c2ccccn2)S/C(=N\c2ccccc2)N1Cc1ccco1 | 6.57 | 6.41 | – | Non-Toxic | > 250 | Dose-dependent effect | > 400 | Dose-dependent effect | Non-Toxic | Non-Toxic | Non-Toxic |

Further compounds by rising pKi [5], results first:

| pIC50 [4] | pKi [5] | pKi [9] | Compound | Activity [1] | IC50 at 72 h [2] [µM] | Activity [2] | IC50 at 48 h [3] [µM] | Activity [3] | Activity [6] | Activity [7] | Activity [8] |
| --- | --- | --- | --- | --- | --- | --- | --- | --- | --- | --- | --- |
| 5.45 | 3.47 | 2.65 | O=C1CS/C(=N\c2ccccc2)N1Cc1ccco1 | – | – | – | – | – | – | – | – |
| 5.65 | 4.96 | 4.24 | O=C1/C(=C/c2ccccc2)S/C(=N\c2ccccc2)N1Cc1ccco1 | – | – | – | – | – | – | – | – |
| 5.63 | 5.21 | 4.07 | O=C1/C(=C/c2ccc(Cl)cc2)S/C(=N\c2ccccc2)N1Cc1ccco1 | – | – | – | – | – | – | – | – |
| 5.66 | 5.25 | 4.26 | CC(C)Oc1ccc(/C=C2\S/C(=N\c3ccccc3)N(Cc3ccco3)C2=O)cc1 | – | – | – | – | – | – | – | – |
| 5.71 | 5.45 | 4.33 | O=C1/C(=C/c2cccc([N+](=O)[O-])c2)S/C(=N\c2ccccc2)N1Cc1ccco1 | – | – | – | – | – | – | – | – |
| – | 5.48 | 4.37 | Cc1ncc([N+](=O)[O-])n1CCO [METRONIDAZOLE] | Non-Toxic | 280 | – | > 400 | – | Non-Toxic | – | – |
| 5.71 | 5.50 | 4.34 | O=C1/C(=C/c2cccc(Cl)c2)S/C(=N\c2ccccc2)N1Cc1ccco1 | – | – | – | – | – | – | – | – |
| – | 5.54 | – | Cc1ncc([N+](=O)[O-])n1CCn1cc(-c2ccccn2)nn1 | – | – | – | – | – | – | – | – |
| 6.33 | 6.17 | – | COc1ccc(/C=C2\S/C(=N\c3ccccc3)N(Cc3ccco3)C2=O)cc1OC | Non-Toxic | > 250 | Dose-dependent effect | > 400 | Dose-dependent effect | Non-Toxic | Non-Toxic | Non-Toxic |
